Measured values: PMC2828537 (Pflugers Archiv : European journal of physiology, 2009)
Where a name gives a salt, the structure may show the parent alone. Marks after values point to notes of the source that are not given here.

Assays:
[1] = molecular target: T1, human TRPA1 endogenously expressed in WI-38 fibroblasts (Homo sapiens, UniProt O75762); test: Fluo4 [Ca2+]i assay in WI-38 fibroblasts; assay type: cell-based; conditions: for agonist effect on Fluo4 fluorescence ([Ca2+]i) in WI-38 cells: 300 µM; for effect of antagonist on response to AITC / effect of antagonist preincubation on response to FFA: antagonist 20 µM; for effect of antagonist on response to AITC: AITC 33 µM; for effect of antagonist preincubation on response to FFA: FFA 33 µM; for antagonist effect on the response induced by FFA or AITC: 100 µM added 2 min before the agonist, data not shown
T1 sequence (O75762 whole entry): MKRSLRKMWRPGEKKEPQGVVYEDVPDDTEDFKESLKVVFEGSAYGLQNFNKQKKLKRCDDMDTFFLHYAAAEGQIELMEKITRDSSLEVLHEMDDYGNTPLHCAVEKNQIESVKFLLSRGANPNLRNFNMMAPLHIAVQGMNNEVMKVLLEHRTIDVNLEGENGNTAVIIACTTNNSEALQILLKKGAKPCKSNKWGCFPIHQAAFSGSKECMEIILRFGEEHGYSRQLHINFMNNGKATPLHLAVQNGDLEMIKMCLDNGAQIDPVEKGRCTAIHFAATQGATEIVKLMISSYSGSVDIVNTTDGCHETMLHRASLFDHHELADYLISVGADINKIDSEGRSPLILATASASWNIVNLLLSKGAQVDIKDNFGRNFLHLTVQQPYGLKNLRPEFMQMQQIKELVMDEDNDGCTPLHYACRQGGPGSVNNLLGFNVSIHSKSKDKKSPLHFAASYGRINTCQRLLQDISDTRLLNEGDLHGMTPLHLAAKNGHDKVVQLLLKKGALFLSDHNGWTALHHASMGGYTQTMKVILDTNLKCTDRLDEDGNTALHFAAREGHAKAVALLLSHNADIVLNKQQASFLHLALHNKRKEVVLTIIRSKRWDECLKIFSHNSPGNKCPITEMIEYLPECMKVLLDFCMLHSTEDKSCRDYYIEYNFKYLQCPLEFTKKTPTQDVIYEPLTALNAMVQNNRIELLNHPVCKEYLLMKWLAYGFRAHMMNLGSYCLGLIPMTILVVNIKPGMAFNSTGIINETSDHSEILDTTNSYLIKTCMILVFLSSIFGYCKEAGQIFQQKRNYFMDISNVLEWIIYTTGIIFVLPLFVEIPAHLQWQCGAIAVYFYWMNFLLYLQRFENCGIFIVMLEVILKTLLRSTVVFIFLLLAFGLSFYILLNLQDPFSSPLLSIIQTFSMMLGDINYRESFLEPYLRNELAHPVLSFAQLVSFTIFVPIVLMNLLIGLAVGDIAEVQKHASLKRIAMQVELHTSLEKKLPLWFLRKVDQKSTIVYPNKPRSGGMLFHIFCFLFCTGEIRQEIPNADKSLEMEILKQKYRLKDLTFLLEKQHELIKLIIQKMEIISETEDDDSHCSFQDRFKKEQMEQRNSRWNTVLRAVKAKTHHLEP

human TRPA1 = human TRPA1 (Homo sapiens, UniProt O75762); test: Fluo4 [Ca2+]i assay in HEK-A1 cells; assay type: cell-based; conditions: for nH (Hill coefficient): HEK-A1 cells
Chain of human TRPA1 (O75762 whole entry): as above

HEK293 cells = test: Fluo4 [Ca2+]i assay in parental HEK293 cells; assay type: cell-based; conditions: 300 µM
Outline: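 Wild-type HEK293 cells in DMEM (4.5 mg/ml glucose, 10% heat-inactivated FBS, penicillin/streptomycin), plated on polyornithine-treated wells for 14–18 hrs. Loaded with Fluo4-AM (2 µM, 60 min, 37°C) in ECS with 2 mM probenecid, then washed. Test compound was given robotically at 300 µM final. Fluorescence was read on a plate reader at ex 494/em 525 nm, 0.67 Hz, 20–25°C.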

rat TRPA1 = rat TRPA1 (Rattus norvegicus, UniProt Q6RI86); test: Two-electrode voltage clamp of Xenopus oocytes expressing rat TRPA1; assay type: cell-based; conditions: for effect on current in TRPA1-expressing oocytes: 300 µM; for current evoked by agonist alone, % of that evoked by 30 µM FFA: 3 µM agonist alone; for interaction with AITC, CA, or cold on channel activation: 30 µM fenamate with 3 µM AITC or CA, or 14°C; for EC50: nominally Ca2+-free bath
Chain of rat TRPA1 (Q6RI86 whole entry): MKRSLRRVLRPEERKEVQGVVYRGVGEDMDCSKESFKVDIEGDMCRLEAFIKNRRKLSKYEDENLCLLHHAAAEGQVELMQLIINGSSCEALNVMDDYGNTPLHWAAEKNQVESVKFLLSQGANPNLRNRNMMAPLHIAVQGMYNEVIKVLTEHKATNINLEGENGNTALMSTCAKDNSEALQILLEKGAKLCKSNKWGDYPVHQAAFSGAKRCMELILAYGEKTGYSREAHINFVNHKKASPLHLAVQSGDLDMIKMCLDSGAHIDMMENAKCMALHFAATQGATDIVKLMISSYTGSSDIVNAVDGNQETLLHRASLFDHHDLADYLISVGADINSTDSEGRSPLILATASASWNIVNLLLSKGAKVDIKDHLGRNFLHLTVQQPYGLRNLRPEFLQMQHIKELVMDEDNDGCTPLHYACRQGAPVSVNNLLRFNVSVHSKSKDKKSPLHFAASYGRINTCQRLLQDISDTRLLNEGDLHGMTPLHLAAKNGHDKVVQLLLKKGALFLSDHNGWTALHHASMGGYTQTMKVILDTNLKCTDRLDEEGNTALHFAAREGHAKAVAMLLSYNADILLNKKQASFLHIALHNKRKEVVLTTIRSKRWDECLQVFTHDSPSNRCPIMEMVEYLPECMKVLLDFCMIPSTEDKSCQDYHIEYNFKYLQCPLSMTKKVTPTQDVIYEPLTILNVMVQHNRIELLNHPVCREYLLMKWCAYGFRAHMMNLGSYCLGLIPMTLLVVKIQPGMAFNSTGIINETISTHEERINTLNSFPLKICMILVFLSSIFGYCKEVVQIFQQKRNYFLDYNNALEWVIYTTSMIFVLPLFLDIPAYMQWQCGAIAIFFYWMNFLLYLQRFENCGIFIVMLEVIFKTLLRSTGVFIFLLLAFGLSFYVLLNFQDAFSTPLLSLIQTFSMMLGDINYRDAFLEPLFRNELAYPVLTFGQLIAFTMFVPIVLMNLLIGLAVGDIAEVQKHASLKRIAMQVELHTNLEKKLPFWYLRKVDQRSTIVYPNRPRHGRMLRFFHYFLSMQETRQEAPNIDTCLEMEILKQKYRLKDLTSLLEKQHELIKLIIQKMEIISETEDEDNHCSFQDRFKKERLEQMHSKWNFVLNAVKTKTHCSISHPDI

[2] = molecular target: human TRPA1 Cys621Ser, Cys641Ser and Cys665Ser triple mutant (Homo sapiens, UniProt O75762, C621S/C641S/C665S); test: Currents of human TRPA1 triple cysteine mutant; assay type: cell-based; conditions: HH, unpublished results
Chain of human TRPA1 Cys621Ser, Cys641Ser and Cys665Ser triple mutant (O75762 whole entry C621S/C641S/C665S): as the sequence (O75762 whole entry) above, with C621S, C641S, C665S counted along it

[3] = system: TRPA1 channels heterologously expressed in mammalian cells and Xenopus oocytes; conditions: read-out: EC50 reported in the literature; as low as; cited from earlier work
[4] = molecular target: T1, human TRPA1 endogenously expressed in WI-38 fibroblasts; test: Whole-cell recordings of WI-38 cells; assay type: cell-based; conditions: ruthenium red 30 µM in the bath
Outline: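 WI-38 cells grown in MEM with 10% heat-inactivated FBS and penicillin/streptomycin at 37°C, 5% CO₂. Cells were detached with 0.05% trypsin plus 0.53 mM EDTA in Ca²⁺/Mg²⁺-free HBSS for 5–10 min, held at 37°C, then settled on polyornithine-coated coverslips for 3–5 min before perfusion. Whole-cell voltage clamp was sampled at 5 kHz, with 100 ms ramps from −100 to +100 mV (holding −60 mV) applied every 0.5 s.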

Q: For `CC(C(=O)O)c1ccc(-c2ccccc2)c(F)c1` (racemic) [flurbiprofen, (±)-flurbiprofen], which EC50 [1] is on record?
A: 342 ± 6 µM

Q: What about the “agonist effect on Fluo4 fluorescence ([Ca2+]i) in WI-38 cells” value (from here on “agonist effect on Fluo4 fluorescence”) [1] of the same compound?
A: increased the Fluo4 fluorescence

Q: What about the “nH (Hill coefficient)” value ([1]; WI-38 cells) of the same compound?
A: 1.5 ± 0.1

Q: And the EC50 (human TRPA1)?
A: 310 ± 66 µM

Q: What about the “nH (Hill coefficient)” value (human TRPA1) of the same compound?
A: 2.0 ± 0.3

Q: And the “effect on Fluo4 fluorescence in HEK293 cells” value (shortened to “effect … in HEK293 cells”) (HEK293 cells)?
A: little effect

Q: And the “effect on current in TRPA1-expressing oocytes” value (“effect on current” below) (rat TRPA1)?
A: caused current increases

Q: For `NCCOB(c1ccccc1)c1ccccc1` [2APB, 2-aminoethoxydiphenyl borate], which “concentration-response curve in triple cysteine mutant” value [2] is on record?
A: right-shifted

Q: For `C=CCN=C=S` [AITC, allyl isothiocyanate], which “agonist effect on Fluo4 fluorescence” value [1] is on record?
A: rapid fluorescence increase

Q: And the “nH (Hill coefficient)” value ([1]; WI-38 cells)?
A: 1.0 ± 0.1

Q: What about the “nH (Hill coefficient)” value (human TRPA1) of the same compound?
A: 0.8 ± 0.1

Q: What about the EC50 [3] of the same compound?
A: 5 µM

Q: And the “current evoked by agonist alone, % of that evoked by 30 µM FFA” value (shortened to “current evoked by agonist alone, %”) (rat TRPA1; +100 mV)?
A: 45 ± 14%

Q: And the “current evoked by agonist alone, %” value (rat TRPA1; −100 mV)?
A: 51 ± 10%

Q: With `CC(=C\c1ccc(Cl)cc1)/C(C)=N/O` [AP-18] as the compound, how does the “effect of antagonist on response to AITC” value [1] read?
A: blocked

Q: And the “effect of antagonist preincubation on response to FFA” value [1]?
A: inhibited

Q: With `O=C/C=C/c1ccccc1` [CA, cinnamaldehyde] as the compound, how does the EC50 [1] read?
A: 400 ± 41 µM

Q: And the “agonist effect on Fluo4 fluorescence” value [1]?
A: rapid fluorescence increase

Q: What about the “nH (Hill coefficient)” value ([1]; WI-38 cells) of the same compound?
A: 0.9 ± 0.1

Q: And the EC50 [3]?
A: 6.5 µM

Q: And the “current evoked by agonist alone, %” value (rat TRPA1; +100 mV)?
A: 44 ± 16%

Q: What about the “current evoked by agonist alone, %” value (rat TRPA1; −100 mV) of the same compound?
A: 45 ± 8%

Q: With `CC(C)c1ccc(NC(=O)Cn2cnc3c2c(=O)n(C)c(=O)n3C)cc1` [HC-030031] as the compound, how does the “effect of antagonist on response to AITC” value [1] read?
A: blocked

Q: And the “effect of antagonist preincubation on response to FFA” value [1]?
A: inhibited

Q: For `Cc1cccc(Nc2ccccc2C(=O)O)c1C` [MFA, mefenamic acid], which “agonist effect on Fluo4 fluorescence” value [1] is on record?
A: increased the Fluo4 fluorescence

Q: And the “nH (Hill coefficient)” value ([1]; WI-38 cells)?
A: 1.5 ± 0.2

Q: And the “effect … in HEK293 cells” value (HEK293 cells)?
A: little effect

Q: And the “interaction with AITC, CA, or cold on channel activation” value (rat TRPA1)?
A: positive synergistic effects

Q: With `O=C(O)c1cccnc1Nc1cccc(C(F)(F)F)c1` [NFA, niflumic acid] as the compound, how does the EC50 [1] read?
A: 28 ± 3 µM

Q: What about the “agonist effect on Fluo4 fluorescence” value [1] of the same compound?
A: increased the Fluo4 fluorescence

Q: And the “nH (Hill coefficient)” value ([1]; WI-38 cells)?
A: 1.4 ± 0.2

Q: And the “effect … in HEK293 cells” value (HEK293 cells)?
A: little effect

Q: What about the threshold of activation (rat TRPA1) of the same compound?
A: 10 to 30 µM

Q: And the “interaction with AITC, CA, or cold on channel activation” value (rat TRPA1)?
A: positive synergistic effects

Q: What about the “Hill co-efficient at +100 mV” value (rat TRPA1; +100 mV) of the same compound?
A: 2.6 ± 0.3

Q: What about the EC50 (rat TRPA1; EC50 for current activation at +100 mV, +100 mV) of the same compound?
A: 240 ± 12 µM

Q: And the EC50 (rat TRPA1; EC50 for current activation at −100 mV, −100 mV)?
A: 540 ± 27 µM

Q: And the “Hill co-efficient at −100 mV” value (rat TRPA1; −100 mV)?
A: 2.1 ± 0.2

Q: With `CC(=O)Oc1ccccc1C(=O)O` [acetylsalicylic acid, Acetylsalicylic acid] as the compound, how does the “agonist effect on Fluo4 fluorescence” value [1] read?
A: did not act as agonists

Q: For `C=CC=O` [acrolein], which “agonist effect on Fluo4 fluorescence” value [1] is on record?
A: rapid fluorescence increase

Q: And the “nH (Hill coefficient)” value ([1]; WI-38 cells)?
A: 1.0 ± 0.1

Q: What about the EC50 [3] of the same compound?
A: 0.8 µM

Q: Which results are given for `O=C(O)Cc1ccccc1Nc1c(Cl)cccc1Cl` [diclofenac, Diclofenac sodium salt]?
A: agonist effect on Fluo4 fluorescence ([Ca2+]i) in WI-38 cells [1]: increased the Fluo4 fluorescence; nH (Hill coefficient) ([1]; WI-38 cells): 1.3 ± 0.2; effect on Fluo4 fluorescence in HEK293 cells (HEK293 cells): little effect; effect on current in TRPA1-expressing oocytes (rat TRPA1): caused current increases

Q: With `CC(C)Cc1ccc([C@H](C)C(=O)O)cc1` [ibuprofen, (S)-(+)-ibuprofen] as the compound, how does the “agonist effect on Fluo4 fluorescence” value [1] read?
A: did not act as agonists

Q: For `COc1ccc2c(c1)c(CC(=O)O)c(C)n2C(=O)c1ccc(Cl)cc1` [indomethacin], which EC50 [1] is on record?
A: 470 ± 54 µM

Q: And the “agonist effect on Fluo4 fluorescence” value [1]?
A: increased the Fluo4 fluorescence

Q: And the “nH (Hill coefficient), fixed to make the fit” value ([1]; WI-38 cells, nH was fixed to 1.5)?
A: 1.5 ^b

Q: And the “effect … in HEK293 cells” value (HEK293 cells)?
A: little effect

Q: And the “effect on current” value (rat TRPA1)?
A: caused current increases

Q: Which EC50 [1] does the source give for `CC(C(=O)O)c1cccc(C(=O)c2ccccc2)c1` (stereo not drawn) [ketoprofen, Ketoprofen] here?
A: > 500 µM

Q: And the “agonist effect on Fluo4 fluorescence” value [1]?
A: increased the Fluo4 fluorescence

Q: What about the “effect … in HEK293 cells” value (HEK293 cells) of the same compound?
A: little effect

Q: What about the “effect on current” value (rat TRPA1) of the same compound?
A: very weak activator

Q: With `O=C(c1ccccc1)c1ccc2n1CCC2C(=O)O` (stereo not drawn) [ketorolac, ketorolac tromethamine salt] as the compound, how does the “antagonist effect on the response induced by FFA or AITC” value [1] read?
A: do not act as antagonists

Q: And the “agonist effect on Fluo4 fluorescence” value [1]?
A: fail to activate

Q: What about the “effect on current” value (rat TRPA1) of the same compound?
A: did not have an effect

Q: With `CC1CCC(C(C)C)C(O)C1` (stereo not drawn) [menthol] as the compound, how does the “concentration-response curve in triple cysteine mutant” value [2] read?
A: right-shifted

Q: With `COc1ccc2cc([C@H](C)C(=O)O)ccc2c1` [naproxen, (S)-naproxen] as the compound, how does the “antagonist effect on the response induced by FFA or AITC” value [1] read?
A: do not act as antagonists

Q: And the “agonist effect on Fluo4 fluorescence” value [1]?
A: fail to activate

Q: And the “effect on current” value (rat TRPA1)?
A: did not have an effect

Q: With `COC(=O)C1=C(C)NC(C)=C(C(=O)OC)C1c1ccccc1[N+](=O)[O-]` [nifedipine] as the compound, how does the EC50 [1] read?
A: 157 ± 8 µM

Q: What about the “agonist effect on Fluo4 fluorescence” value [1] of the same compound?
A: rapid fluorescence increase

Q: What about the “nH (Hill coefficient)” value ([1]; WI-38 cells) of the same compound?
A: 1.1 ± 0.1

Q: And the EC50 (human TRPA1)?
A: 140 ± 23 µM

Q: And the “nH (Hill coefficient)” value (human TRPA1)?
A: 1.0 ± 0.1

Q: What about the EC50 [3] of the same compound?
A: 0.4 µM

Q: Which results are given for `N.N.N.N.N.N.N.N.N.N.N.N.N.N.[Cl-].[Cl-].[Cl-].[Cl-].[Cl-].[Cl-].[O-2].[O-2].[Ru+3].[Ru+3].[Ru+4]` [ruthenium red]?
A: effect of antagonist on response to AITC [1]: blocked; IC50 ([1]; read-out: IC50 for inhibition of the response to FFA, curve not shown): 2.1 µM; effect on FFA-induced whole-cell currents [4]: completely abolished
